Measurements from ChEMBL document CHEMBL2040716, “Discovery of a new antileishmanial hit in 8-nitroquinoline series” (Eur J Med Chem, 2012).

Experiments:
Leishmania donovani [1] = experiment: Antileishmanial activity against Leishmania donovani MHOM/IN/00/DEVI promastigotes after 72 hrs by MTT assay; assay type: functional, organism-based
Summary of the method: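 Late log-phase promastigotes in Schneider's medium with 20% FCS, 2 mM L-glutamine, penicillin/streptomycin, at 10^6 parasites/mL. Compounds in DMSO (final <0.5% v/v) over a concentration range, in duplicate, 72 h at 27 °C. MTT 0.5 mg/mL added for 6 h at 27 °C; pellet dissolved in DMSO; A570. IC50 by non-linear regression versus control; mean of two independent experiments.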

[2] = Cytotoxicity against mouse J774A1 cells after 72 hrs by MTT assay; assay type: cell-based, J774.A1
Summary of the method: (§1)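 Cells plated in RPMI with 10% FBS, L-glutamine, penicillin/streptomycin at 37 °C, 6% CO2. After 24 h, a range of compound concentrations was added for 72 h. Wells checked for precipitate; MTT for 2 h at 37 °C; formazan dissolved in DMSO; A570 with 630 nm reference. Viability as % of untreated control; CC50 from dose-response curve, mean of two independent experiments.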

[3] = Cytotoxicity against human HepG2 cells after 72 hrs by MTT assay; assay type: cell-based; summary of the method: as §1
[4] = Selectivity index, ratio of CC50 for mouse J774A1 cells to IC50 for Leishmania donovani MHOM/IN/00/DEVI promastigotes; assay type: functional, J774.A1
Summary of the method: (§2)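 SI computed as CC50 (HepG2 or J774) divided by L. donovani promastigote IC50. Both values come from the MTT assays above, each the mean of two independent experiments.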

[5] = Selectivity index, ratio of CC50 for human HepG2 cells to IC50 for Leishmania donovani MHOM/IN/00/DEVI promastigotes; assay type: functional; summary of the method: as §2
Leishmania infantum = experiment: Antileishmanial activity against Leishmania infantum MCAN/ES/98/LLM-877 promastigotes after 72 hrs by MTT assay; assay type: functional, organism-based; details: MCAN/ES/98/LLM-877, 72 h
Leishmania donovani [6] = experiment: Antileishmanial activity against Leishmania donovani MHOM/IN/00/DEVI amastigotes infected in mouse J774A.1 cells after 120 hrs by Giemsa staining-based microscopic analysis; details: J774.A1, 120 h
Toxoplasma gondii = experiment: Antitoxoplasmic activity against Toxoplasma gondii PRU tachyzoites infected in human HFF cells assessed as beta-galactosidase activity after 72 hrs by colorimetric assay; assay type: functional, cell-based
Summary of the method: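 HFF monolayers grown to confluence (3.10^4 cells/well) in RPMI with 10% FCS at 37 °C, 6% CO2. Infected with 1 × 10^4 PRU-β-Gal tachyzoites for 3 h, then compounds (DMSO <0.5% v/v) added in triplicate for 72 h. 1 mM CPRG for 6 h; read at 570 and 630 nm, blanked on uninfected wells. IC50 by non-linear regression; mean of two experiments.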

Compound | IC50 (Leishmania donovani [1]) | CC50 at 72 h [2] | CC50 at 72 h [3] | Ratio CC50/IC50 [4] | Ratio CC50/IC50 [5] | IC50 (Leishmania infantum) | IC50 (Leishmania donovani [6]) | IC50 (Toxoplasma gondii)
O=Cc1ccc2ccccc2n1 | > 50 µM | 28.8 µM | > 100 µM | <0.58 | – | – | – | –
Cc1ccc2cc([N+](=O)[O-])ccc2n1 | > 50 µM | > 100 µM | > 100 µM | – | – | – | – | –
O=[N+]([O-])c1cccc2ncccc12 | > 50 µM | > 100 µM | > 100 µM | – | – | – | – | –
O=[N+]([O-])c1cccc2cccnc12 | > 50 µM | > 100 µM | > 100 µM | – | – | – | – | –
Cc1ccc2cccc([N+](=O)[O-])c2n1 | > 50 µM | > 100 µM | > 100 µM | – | – | – | – | –
Oc1ccc2ccccc2n1 | > 50 µM | > 100 µM | > 100 µM | – | – | – | – | –
O=Cc1ccc2c([N+](=O)[O-])cccc2n1 | > 50 µM | 22.8 µM | 92 µM | <0.46 | <1.8 | – | – | –
Clc1ccc2ccccc2n1 | > 50 µM | > 100 µM | > 100 µM | – | – | – | – | –
O=[N+]([O-])c1cccc2nc(Cl)ccc12 | > 50 µM | > 100 µM | > 100 µM | – | – | – | – | –
O=[N+]([O-])c1cccc2nc(O)ccc12 | > 50 µM | > 100 µM | > 100 µM | – | – | – | – | –
O=[N+]([O-])c1ccc2nc(O)ccc2c1 | > 50 µM | 83.7 µM | > 100 µM | <1.7 | – | – | – | –
C[C@@H]1[C@H](O)[C@@H](C)/C=C/C=C/C=C/C=C/C=C/C=C/C=C/[C@H](O[C@@H]2O[C@H](C)[C@@H](O)[C@H](N)[C@@H]2O)C[C@@H]2O[C@](O)(C[C@@H](O)C[C@@H](O)[C@H](O)CC[C@@H](O)C[C@@H](O)CC(=O)O[C@H]1C)C[C@H](O)[C@H]2C(=O)O [AMPHOTERICIN B] | 0.1 µM | 3.1 µM | – | – | – | 0.05 µM | – | –
COc1cccc2c1C(=O)c1c(O)c3c(c(O)c1C2=O)C[C@@](O)(C(=O)CO)C[C@@H]3O[C@H]1C[C@H](N)[C@H](O)[C@H](C)O1 [DOXORUBICIN] | – | 0.02 µM | – | – | – | – | – | –
CCCCCCCCCCCCCCCCOP(=O)([O-])OCC[N+](C)(C)C [MILTEFOSINE] | – | 94.6 µM | 50.3 µM | – | – | 11.6 µM | 6.8 µM | –
N=C(N)c1ccc(OCCCCCOc2ccc(C(=N)N)cc2)cc1 [PENTAMIDINE] | 6 µM | 1 µM | 2.3 µM | 0.17 | 0.38 | 8.2 µM | > 20 µM | –
CCc1nc(N)nc(N)c1-c1ccc(Cl)cc1 [PYRIMETHAMINE] | – | – | – | – | – | – | – | 0.8 µM
Cc1ccc2ccccc2n1 [QUINALDINE] | > 50 µM | > 100 µM | > 100 µM | – | – | – | – | –
c1ccc2ncccc2c1 [QUINOLINE] | > 50 µM | > 100 µM | > 100 µM | – | – | – | – | –
